Measured values published in ChEMBL document CHEMBL1145023, “Homology modeling of rat and human cytochrome P450 2D (CYP2D) isoforms and computational rationalization of experimental ligand-binding specificities” (J Med Chem, 2003).

Tests used:
Type in all cases: ADME
[1] = molecular target: T1, Cytochrome P450 2D3 (Rattus norvegicus, UniProt P12938); assay: Inhibition of MAMC O-dealkylation mediated by rat Cytochrome P450 2D3 expressed in Saccharomyces cerevisiae
T1 sequence (P12938 whole entry): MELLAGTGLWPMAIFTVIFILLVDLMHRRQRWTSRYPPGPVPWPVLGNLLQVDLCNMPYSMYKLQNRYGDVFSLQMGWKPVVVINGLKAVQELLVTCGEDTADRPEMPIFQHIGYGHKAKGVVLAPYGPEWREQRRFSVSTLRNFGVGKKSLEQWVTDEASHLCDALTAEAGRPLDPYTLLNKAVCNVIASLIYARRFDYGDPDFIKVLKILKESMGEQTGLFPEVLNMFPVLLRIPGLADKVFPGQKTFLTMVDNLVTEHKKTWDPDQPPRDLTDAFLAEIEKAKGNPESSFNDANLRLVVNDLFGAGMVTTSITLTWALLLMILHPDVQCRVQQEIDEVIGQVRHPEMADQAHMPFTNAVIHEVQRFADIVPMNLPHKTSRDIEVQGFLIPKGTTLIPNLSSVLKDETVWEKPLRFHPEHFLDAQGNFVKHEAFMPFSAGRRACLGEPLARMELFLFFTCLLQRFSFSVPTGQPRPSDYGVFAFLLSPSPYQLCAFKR
Procedure, shortened: (§1)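 Rat CYP2D isozymes are singly expressed in S. cerevisiae and used as microsomes in 100 mM phosphate, pH 7.4, at 37 °C. MAMC is 100 μM final, with or without varying inhibitor, after a 5 min preincubation. NADPH-regenerating system is added to start the reaction.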

[2] = molecular target: T2, Cytochrome P450 2D26 (Rattus norvegicus, UniProt P10634); assay: Inhibition of MAMC O-dealkylation mediated by rat Cytochrome P450 2D2 expressed in Saccharomyces cerevisiae; procedure, shortened: as §1
T2 sequence (P10634 whole entry): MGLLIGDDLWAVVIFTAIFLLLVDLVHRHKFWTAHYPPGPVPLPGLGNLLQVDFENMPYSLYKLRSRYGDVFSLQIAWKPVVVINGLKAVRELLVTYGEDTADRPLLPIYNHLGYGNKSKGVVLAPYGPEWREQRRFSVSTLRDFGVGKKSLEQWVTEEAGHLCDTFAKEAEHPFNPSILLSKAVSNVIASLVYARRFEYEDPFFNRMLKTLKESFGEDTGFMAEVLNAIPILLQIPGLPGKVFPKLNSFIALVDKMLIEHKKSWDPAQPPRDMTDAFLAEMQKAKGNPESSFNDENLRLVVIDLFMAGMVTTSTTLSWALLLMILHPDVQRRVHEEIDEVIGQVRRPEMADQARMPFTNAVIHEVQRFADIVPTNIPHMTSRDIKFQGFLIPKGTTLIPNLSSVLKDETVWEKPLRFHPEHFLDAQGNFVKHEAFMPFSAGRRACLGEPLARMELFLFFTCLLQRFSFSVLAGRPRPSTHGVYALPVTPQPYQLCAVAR

[3] = molecular target: T3, Cytochrome P450 2D1 (Rattus norvegicus, UniProt P10633); assay: Inhibition of MAMC O-dealkylation mediated by rat Cytochrome P450 2D1 expressed in Saccharomyces cerevisiae
T3 sequence (P10633 whole entry): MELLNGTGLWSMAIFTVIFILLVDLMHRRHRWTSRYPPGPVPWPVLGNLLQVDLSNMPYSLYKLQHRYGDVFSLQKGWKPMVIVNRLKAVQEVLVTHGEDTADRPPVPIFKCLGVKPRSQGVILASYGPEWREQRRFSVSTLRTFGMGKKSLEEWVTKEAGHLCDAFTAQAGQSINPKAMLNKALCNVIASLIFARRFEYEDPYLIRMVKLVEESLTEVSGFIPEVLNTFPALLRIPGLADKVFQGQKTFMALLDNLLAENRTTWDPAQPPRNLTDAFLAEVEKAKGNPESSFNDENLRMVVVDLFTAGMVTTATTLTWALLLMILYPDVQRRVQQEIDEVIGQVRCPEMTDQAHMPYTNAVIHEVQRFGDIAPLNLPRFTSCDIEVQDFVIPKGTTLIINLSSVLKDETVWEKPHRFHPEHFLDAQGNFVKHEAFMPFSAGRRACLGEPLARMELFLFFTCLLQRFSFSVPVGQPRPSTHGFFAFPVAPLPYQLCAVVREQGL
Procedure, shortened: as §1, with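 “°C. Enzyme concentrations are 52.0 nM (2D1), 3.1 nM (2D2), 3.6 nM (2D3) and 21.9 nM (2D4).” for “°C.”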

[4] = molecular target: T4, Cytochrome P450 2D4 (Rattus norvegicus, UniProt Q64680); assay: Inhibition of MAMC O-dealkylation mediated by rat Cytochrome P450 2D4 expressed in Saccharomyces cerevisiae; procedure, shortened: as §1
T4 sequence (Q64680 whole entry): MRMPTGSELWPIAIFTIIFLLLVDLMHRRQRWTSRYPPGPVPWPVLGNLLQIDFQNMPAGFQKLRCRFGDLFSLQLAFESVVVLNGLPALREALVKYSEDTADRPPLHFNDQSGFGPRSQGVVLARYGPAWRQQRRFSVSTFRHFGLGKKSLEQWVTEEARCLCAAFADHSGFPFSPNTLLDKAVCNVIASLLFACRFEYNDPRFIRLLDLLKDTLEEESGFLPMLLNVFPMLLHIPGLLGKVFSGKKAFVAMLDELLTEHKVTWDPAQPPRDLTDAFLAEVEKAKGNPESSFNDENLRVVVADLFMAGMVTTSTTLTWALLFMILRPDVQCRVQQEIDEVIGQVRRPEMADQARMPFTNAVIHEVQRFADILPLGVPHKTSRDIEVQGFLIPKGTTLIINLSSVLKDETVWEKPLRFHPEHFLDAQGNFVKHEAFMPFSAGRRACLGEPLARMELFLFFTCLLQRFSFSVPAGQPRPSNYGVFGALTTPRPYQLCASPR

[5] = molecular target: Cytochrome P450 2D6 (Homo sapiens, UniProt P10635); assay: Inhibition of MAMC O-dealkylation mediated by human Cytochrome P450 2D6 expressed in human lymphoblastoid cell line
Procedure, shortened: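 Human CYP2D6 (1 nM) competition run as a microplate-reader fluorescence assay. MAMC is the substrate at 10 μM final, with and without a range of inhibitor concentrations. IC50 is obtained by nonlinear least-squares one-site competition fitting.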

Cytochrome P450 2D6, sequence (P10635 whole entry): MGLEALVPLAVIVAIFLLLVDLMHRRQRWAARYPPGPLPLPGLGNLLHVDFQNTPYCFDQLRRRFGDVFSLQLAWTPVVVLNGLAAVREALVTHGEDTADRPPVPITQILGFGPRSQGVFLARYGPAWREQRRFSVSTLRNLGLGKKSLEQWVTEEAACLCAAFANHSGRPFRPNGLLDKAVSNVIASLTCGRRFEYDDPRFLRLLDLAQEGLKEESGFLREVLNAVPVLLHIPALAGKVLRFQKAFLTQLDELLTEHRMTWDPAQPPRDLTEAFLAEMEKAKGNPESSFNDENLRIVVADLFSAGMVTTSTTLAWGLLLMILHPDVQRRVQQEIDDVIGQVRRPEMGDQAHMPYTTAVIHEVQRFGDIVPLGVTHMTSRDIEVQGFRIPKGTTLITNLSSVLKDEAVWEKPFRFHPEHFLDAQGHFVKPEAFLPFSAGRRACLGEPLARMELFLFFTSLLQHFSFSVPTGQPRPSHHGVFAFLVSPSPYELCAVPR

SMILES | IC50 [1] [µM] | IC50 [2] [µM] | IC50 [3] [µM] | IC50 [4] [µM] | IC50 [5] [µM]
COc1ccc2c(CN(C)C)cc(=O)oc2c1 | 862 | 307 | 329 | 1180 | 74.2
COc1ccc2c3c1O[C@H]1[C@@H](O)C=C[C@H]4[C@@H](C2)N(C)CC[C@@]341 [CODEINE] | 4090 | 238 | 1320 | 2220 | –
N=C(N)N1CCc2ccccc2C1 [DEBRISOQUIN] | 1750 | 107 | 529 | 747 | 23.8
CC(C)NC[C@@H](O)COc1cccc2ccccc12 [DEXPROPRANOLOL] | 155 | 0.42 | 182 | 117 | –
COc1ccc2c(c1)[C@]13CCCC[C@@H]1[C@H](C2)N(C)CC3 [DEXTROMETHORPHAN] | 18.6 | 5.6 | 264 | 136 | 1.8
CC(C)NC[C@H](O)COc1cccc2ccccc12 [LEVOPROPRANOLOL] | 172 | 0.35 | 571 | 133 | –
CNCCC=C1c2ccccc2CCc2ccccc21 [NORTRIPTYLINE] | 14.2 | 1.9 | 204 | 19.3 | 2.3
[H]/N=C(/N)N/C(=N/[H])NCCc1ccccc1 [PHENFORMIN] | 1930 | 45.4 | – | 833 | 27
C=C[C@H]1C[N@@]2CC[C@H]1C[C@@H]2[C@@H](O)c1ccnc2ccc(OC)cc12 [QUINIDINE] | 26.9 | – | 19.9 | 47.2 | –
C=C[C@H]1C[N@@]2CC[C@H]1C[C@H]2[C@H](O)c1ccnc2ccc(OC)cc12 [QUININE] | 12 | – | 46.5 | 1.7 | –
